In article PMC3962999 (The Biochemical journal, 2011):
Numbering of substitutions follows the chain as printed.

Key:
PBD1 (PPIP5K1) = target: T1, PBD1 (PPIP5K1) (Homo sapiens, UniProt Q6PFW1); assay: SPR equilibrium binding to immobilized lipid vesicles, PBD1; settings: SPR, in words
T1 sequence (Q6PFW1 382-917): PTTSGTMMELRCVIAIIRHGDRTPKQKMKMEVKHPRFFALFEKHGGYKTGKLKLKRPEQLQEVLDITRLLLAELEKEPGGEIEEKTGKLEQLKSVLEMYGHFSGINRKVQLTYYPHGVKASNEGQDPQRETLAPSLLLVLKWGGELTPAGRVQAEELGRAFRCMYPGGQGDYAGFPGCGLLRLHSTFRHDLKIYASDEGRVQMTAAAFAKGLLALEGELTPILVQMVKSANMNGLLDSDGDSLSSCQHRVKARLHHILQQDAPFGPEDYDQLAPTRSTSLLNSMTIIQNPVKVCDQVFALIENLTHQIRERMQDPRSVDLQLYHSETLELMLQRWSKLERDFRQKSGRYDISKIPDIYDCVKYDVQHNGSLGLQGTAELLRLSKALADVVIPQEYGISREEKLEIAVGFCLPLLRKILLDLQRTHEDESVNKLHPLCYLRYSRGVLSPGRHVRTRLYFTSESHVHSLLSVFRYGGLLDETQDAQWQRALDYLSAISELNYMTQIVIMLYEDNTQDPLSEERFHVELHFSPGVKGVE
Procedure, shortened: (§1)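 Large unilamellar vesicles (PtdCho/PtdE/test phosphoinositide 77:20:3) were captured on an L1 chip to 5000 RU. Signals were corrected against phosphoinositide-free vesicles. Kd came from nonlinear fitting of Req = Rmax/(1+Kd/C). Concentrations were: GRP-1 PH domain 2.5–125 nM; PBD1 on PtdIns(3,4,5)P₃ 5–150 nM; bisphosphate vesicles 75–1900 nM.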

PBD2 (PPIP5K2) = target: T2, PBD2 (PPIP5K2) (Homo sapiens, UniProt O43314); assay: SPR equilibrium binding to immobilized lipid vesicles, PBD2; settings: SPR, in words
T2 sequence (O43314 371-901 isoform O43314-2): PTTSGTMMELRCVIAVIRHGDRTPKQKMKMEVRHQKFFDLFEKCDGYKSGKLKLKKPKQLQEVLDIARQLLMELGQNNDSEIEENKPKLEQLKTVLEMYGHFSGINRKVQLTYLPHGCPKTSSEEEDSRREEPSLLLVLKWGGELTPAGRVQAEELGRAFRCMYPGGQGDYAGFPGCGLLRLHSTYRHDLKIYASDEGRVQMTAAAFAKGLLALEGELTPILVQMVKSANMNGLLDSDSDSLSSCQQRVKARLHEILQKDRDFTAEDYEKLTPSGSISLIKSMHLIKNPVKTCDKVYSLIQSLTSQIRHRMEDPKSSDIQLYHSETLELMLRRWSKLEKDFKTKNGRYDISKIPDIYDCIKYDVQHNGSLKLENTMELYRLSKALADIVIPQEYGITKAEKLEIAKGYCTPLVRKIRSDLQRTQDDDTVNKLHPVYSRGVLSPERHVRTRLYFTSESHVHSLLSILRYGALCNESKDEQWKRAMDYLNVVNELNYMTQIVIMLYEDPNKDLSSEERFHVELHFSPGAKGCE
Procedure, shortened: as §1

PBD1R417A = target: T3, PBD1R417A (Homo sapiens, UniProt Q6PFW1, R417A); assay: SPR equilibrium binding, PBD1 R417A mutant; settings: results not shown
T3 sequence (Q6PFW1 382-917 R417A): T1 sequence (Q6PFW1 382-917) with R36A

## PtdIns(4,5)P2
PBD1 (PPIP5K1)
  binding to PBD1: significantly weaker ligands
PBD2 (PPIP5K2)
  binding to PBD2: relatively weakly
PBD1R417A
  binding to PBD1 R417A: eliminated all detectable binding
